{"source": "paper PMC10739612", "about": "(ACS Chemical Neuroscience, 2023)", "key": {"[1]": {"test_system": "i3Neurons stably expressing LC3-RFP-GFP", "test": "LC3-RFP-GFP dual reporter live imaging in i3Neurons", "assay_type": "cell-based, human", "how_it_was_run": "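iPSC-derived i3Neurons stably expressing LC3-RFP-GFP, DIV 10; 0.1% DMSO or test compound 15 μM for 72 h, or BafA1 100 nM for 24 h. Live Fast Airyscan at 37 °C; single mid-cell scan, 488/560 nm. GFP+RFP+ vesicles scored as autophagosomes, RFP-only as autolysosomes. Autolysosome size and intensity from red-channel particle analysis. Three experiments, 60–70 cells per treatment; mean ± SEM.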"}, "[2]": {"test_system": "HeLa cells expressing eGFP-LC3", "test": "eGFP-LC3 puncta formation assay", "assay_type": "cell-based", "how_it_was_run": "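HeLa stably expressing eGFP-LC3, 3000 cells/well (384-well), 24 h at 37 °C, then 4 h compound exposure. PFA fixation (12 min RT), Hoechst 2 μg/mL; imaged at 10× (DAPI/FITC). Screen hits: Z' >0.4, CV <20%, z-score >2.199 in two replicates. EC50 from 12-point doses (300–0.146 or 1000–0.488 μM by series), excluding concentrations with <40% viability; three experiments in duplicate, mean ± SEM.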"}, "[3]": {"biological_target": "T1, Lamin A/C (Homo sapiens, UniProt P02545)", "T1 sequence (P02545 1-566 limits assumed)": "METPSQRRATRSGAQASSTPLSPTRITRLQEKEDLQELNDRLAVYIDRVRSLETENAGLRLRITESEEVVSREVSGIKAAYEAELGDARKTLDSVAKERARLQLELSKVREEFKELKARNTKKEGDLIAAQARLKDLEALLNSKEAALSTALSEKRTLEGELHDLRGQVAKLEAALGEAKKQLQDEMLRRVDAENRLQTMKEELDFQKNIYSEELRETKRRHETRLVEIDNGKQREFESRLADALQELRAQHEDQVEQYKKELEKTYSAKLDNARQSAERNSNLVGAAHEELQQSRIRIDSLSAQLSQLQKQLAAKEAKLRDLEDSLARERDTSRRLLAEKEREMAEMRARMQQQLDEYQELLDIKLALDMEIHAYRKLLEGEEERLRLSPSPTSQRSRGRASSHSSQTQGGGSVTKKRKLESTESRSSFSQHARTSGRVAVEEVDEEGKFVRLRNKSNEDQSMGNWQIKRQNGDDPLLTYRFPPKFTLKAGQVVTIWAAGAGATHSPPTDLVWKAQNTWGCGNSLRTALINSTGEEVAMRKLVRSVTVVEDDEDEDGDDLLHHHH", "test": "Pulldown validation and competition, immunoblot for Lamin A/C", "assay_type": "binding", "conditions": "Biotin-RH1115 50 μM, HeLa lysate", "how_it_was_run": "(§1)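 HeLa grown 3 days to confluency; lysate cleared 18,000g, 30 min, 4 °C; protein by BCA. Streptavidin magnetic beads preloaded 2 h at 4 °C with biotinylated probe (50 μM) or biotin acid (50 μM). 500 μg lysate added (200 μL), 16 h; beads washed with PBS, eluted in 1× SDS loading buffer, immunoblotted. Competition: free test compound 100 μM added with lysate, 16 h, 4 °C.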"}, "[4]": {"biological_target": "T2, LAMP1 (Homo sapiens, UniProt P11279)", "T2 sequence (P11279 29-417)": "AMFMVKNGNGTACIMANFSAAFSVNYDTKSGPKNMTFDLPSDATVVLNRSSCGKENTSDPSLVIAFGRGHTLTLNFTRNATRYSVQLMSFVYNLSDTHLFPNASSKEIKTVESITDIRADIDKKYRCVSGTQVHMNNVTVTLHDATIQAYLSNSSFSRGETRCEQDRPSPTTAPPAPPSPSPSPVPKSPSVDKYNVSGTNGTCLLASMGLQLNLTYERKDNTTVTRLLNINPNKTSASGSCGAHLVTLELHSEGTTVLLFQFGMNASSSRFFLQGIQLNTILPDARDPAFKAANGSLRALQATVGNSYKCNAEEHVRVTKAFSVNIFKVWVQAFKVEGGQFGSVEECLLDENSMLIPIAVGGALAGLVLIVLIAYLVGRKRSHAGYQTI", "test": "Pulldown validation and competition, immunoblot for LAMP1", "assay_type": "binding", "conditions": "Biotin-RH1115 50 μM, HeLa lysate", "how_it_was_run": "as §1"}, "[5]": {"test_system": "i3Neurons", "test": "Cell viability assay in i3Neurons", "assay_type": "cell-based, human", "conditions": "72 h from DIV 7; DS1040 20 μM, RH1096 40 μM, RH1103 40 μM, RH1115 15 μM", "how_it_was_run": "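Viability check: DIV 10 i3Neurons on coated coverslips exposed 72 h (0.1% DMSO vehicle), fixed, immunostained for Tau and LAMP1. 5–6 random high-magnification fields per sample; neurons per unit area counted. Tau staining used to confirm normal morphology and neurite integrity. Mean ± SEM, three independent experiments.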"}, "[6]": {"test_system": "phosphorylation of the mTOR substrate p70S6K in HeLa cells", "test": "P70S6K and phospho-P70S6K immunoblotting", "assay_type": "cell-based", "conditions": "1a 20 μM, 2a 40 μM, compared to rapamycin 1 μM", "how_it_was_run": "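Same HeLa immunoblot workflow as for LC3, with test compound at 40 μM and 1% BSA for blocking. Probed for phospho-p70S6K and β-actin (anti-rabbit HRP secondary), then stripped and reprobed for total p70S6K; densitometry in ImageJ.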"}, "[7]": {"test_system": "LC3-II levels in HeLa cells", "test": "LC3 immunoblotting", "assay_type": "cell-based", "conditions": "4 h, 1a 20 μM, 2a 40 μM, further increase with BafA1 100 nM"}, "[8]": {"test_system": "LAMP1", "test": "LAMP1 expression immunoblotting in HeLa cells", "assay_type": "cell-based", "conditions": "50 μM, 24 h, vs control", "how_it_was_run": "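HeLa seeded at 300,000 cells/mL in 6-well plates; 0.1% DMSO or test compound 50 μM. Lysates cleared 12,000 rpm, 30 min, 4 °C; 10% SDS-PAGE, PVDF transfer; 5% blocker in TBS-T; primary antibody overnight 4 °C, HRP secondary 1 h RT; chemiluminescent detection; band quantification in ImageJ.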"}, "[9]": {"test_system": "i3Neurons", "test": "Analysis of lysosomal", "assay_type": "cell-based, human", "conditions": "15 μM, 72 h, vs DMSO", "how_it_was_run": "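DIV 10 i3Neurons on poly-L-ornithine/laminin-coated glass coverslips; 72 h exposure, 0.1% DMSO vehicle; fixed, LAMP1-immunostained, imaged by high-resolution confocal. Soma outlined, thresholded, ImageJ particle analysis (minimum 0.002 μm²) giving vesicle mean size, intensity and count per neuron. Three independent experiments, 20–25 neurons per treatment; mean ± SEM.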"}, "[10]": {"test_system": "HeLa cells", "test": "Cell viability assay by nuclear count", "assay_type": "cell-based", "conditions": "4 h, relative to DMSO"}}}
{"smiles": "CO/C1=C\\C(C)=C\\[C@@H](C)[C@@H](O)[C@@H](C)C/C(C)=C/C=C/[C@H](OC)[C@@H]([C@@H](C)[C@@H](O)[C@H](C)[C@@]2(O)C[C@@H](O)[C@H](C)[C@@H](C(C)C)O2)OC1=O", "note": "[BafA1, bafilomycin A1, reference compound]", "values": [{"measurement": "percentage of autolysosomes", "setting": "[1]; BafA1 100 nM 24 h, compared with RH1115 or DMSO", "result": "far less"}, {"measurement": "number of autophagosomes per neuronal cell body", "setting": "[1]; RH1115 15 μM 72 h, BafA1 100 nM 24 h", "result": "massively increased"}]}
{"smiles": "O=C(CCCCC1SCC2NC(=O)NC21)NCCOCCOCCOCCn1nncc1CCCC(=O)OCC1CN(Cc2ccccc2)CC12CCN(CC1CCCCC1)CC2", "note": "(stereo not shown) [Biotin-RH1115, (2-Benzyl-8-(cyclohexylmethyl)-2,8-diazaspiro[4.5]decan-4-yl)methyl 4-(1-(13-Oxo-17-(2-oxohexahydro-1H-thieno[3,4-d]imidazol-4-yl)-3,6,9-trioxa-12-azaheptadecyl)-1H-1,2,3-triazol-5-yl)butanoate]", "values": [{"measurement": "EC50", "setting": "[2]; Homo sapiens, HeLa, 4 h, read-out: EC50 in the eGFP-LC3 puncta formation assay", "result": 46.2, "unit": "µM"}, {"measurement": "Lamin A/C capture in pulldown eluent (western blot)", "setting": "[3]", "result": "highly enriched"}, {"measurement": "glycosylated LAMP1 capture in pulldown eluent (western blot)", "setting": "[4]", "result": "pulled down and concentrated in the eluent"}]}
{"smiles": "OCC1CN(Cc2ccccc2)CC12CCN(Cc1ccccc1)CC2", "note": "(stereo not shown) [Compound 2b, (2,8-Dibenzyl-2,8-diazaspiro[4.5]decan-4-yl)methanol]", "values": [{"measurement": "cytotoxicity in i3Neurons (cell density at end of treatment)", "setting": "[5]", "result": "no overt cytotoxicity"}, {"measurement": "fold increase in potency compared to RH1096 (eGFP-LC3 puncta formation)", "setting": "[2]; relative to RH1096", "result": 3, "unit": "fold"}]}
{"smiles": "OCC1CN(Cc2ccccc2)CC12CCN(Cc1ccncc1)CC2", "note": "(stereo not shown) [Compound 2d, (2-Benzyl-8-(pyridin-4-ylmethyl)-2,8-diazaspiro[4.5]decan-4-yl)methanol]", "values": [{"measurement": "fold decrease in potency compared to RH1096 (eGFP-LC3 puncta formation)", "setting": "[2]; relative to RH1096", "result": 2, "unit": "fold"}]}
{"smiles": "OCC1CN(Cc2ccccc2)CC12CCN(Cc1ccccn1)CC2", "note": "(stereo not shown) [Compound 2a, (2-Benzyl-8-(pyridin-2-ylmethyl)-2,8-diazaspiro[4.5]decan-4-yl)methanol]", "values": [{"measurement": "phosphorylation of p70S6K (mTOR dependence of autophagy activation)", "setting": "[6]", "result": "mTOR-independent manner"}, {"measurement": "cytotoxicity in i3Neurons (cell density at end of treatment)", "setting": "[5]", "result": "no overt cytotoxicity"}, {"measurement": "LC3-II levels by western blot", "setting": "[7]", "result": "significant increase"}]}
{"smiles": "OCC1CN(Cc2ccccc2)CC12CCN(CC1CCCCC1)CC2", "note": "(stereo not shown) [Compound 2c, (2-Benzyl-8-(cyclohexylmethyl)-2,8-diazaspiro[4.5]decan-4-yl)methanol]", "values": [{"measurement": "cytotoxicity in i3Neurons (cell density at end of treatment)", "setting": "[5]", "result": "no overt cytotoxicity"}, {"measurement": "fold increase in potency compared to RH1096 (eGFP-LC3 puncta formation)", "setting": "[2]; relative to RH1096", "result": 6, "unit": "fold"}, {"measurement": "ratio of glycosylated/non-glycosylated LAMP1", "setting": "[8]", "result": "significant increase"}, {"measurement": "autolysosome size relative to DMSO-treated condition", "setting": "[1]; 15 μM, 72 h", "result": "~3", "unit": "times"}, {"measurement": "total RFP intensity per autolysosome vesicle", "setting": "[1]; 15 μM, 72 h, vs DMSO", "result": "increased"}, {"measurement": "intensity of LAMP1 vesicles", "setting": "[9]", "result": "increased"}, {"measurement": "mean size of LAMP1 vesicles", "setting": "[9]", "result": "increased"}]}
{"smiles": "CCCn1cc(CN2CCc3nc(N4CCN(C)CC4)[nH]c(=O)c3CC2)c2ccccc21", "note": "[Compound 1a, 2-(4-Methylpiperazin-1-yl)-7-((1-propyl-1H-indol-3-yl)methyl)-3,5,6,7,8,9-hexahydro-4H-pyrimido[4,5-d]azepin-4-one]", "values": [{"measurement": "phosphorylation of p70S6K (mTOR dependence of autophagy activation)", "setting": "[6]", "result": "mTOR-independent manner"}, {"measurement": "cytotoxicity in i3Neurons (cell density at end of treatment)", "setting": "[5]", "result": "no overt cytotoxicity"}, {"measurement": "LC3-II levels by western blot", "setting": "[7]", "result": "significant increase"}]}
{"smiles": "CCCn1cc(CN2CCc3nc(-c4ccccc4)[nH]c(=O)c3CC2)c2ccccc21", "note": "[Compound 1c, 2-Phenyl-7-((1-propyl-1H-indol-3-yl)methyl)-3,5,6,7,8,9-hexahydro-4H-pyrimido[4,5-d]azepin-4-one]", "values": [{"measurement": "cytotoxicity (percent viability by nuclear count)", "setting": "[10]", "result": "increase in cell death at concentrations that are close to the concentrations that induced autophagy"}]}
